# In PubChem BioAssay:
# Calls of active or inactive are those of the source.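 Rule for the calls, unless noted: active = fluorescence slope after compound addition differing from the mean of all tested samples at 99.7% confidence, mostly higher but some lower; inactive = the rest.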
# Columns and labels:
# [1] = inhibitors of TNFa-induced NFkB p65 translocation, primary screen, imaging, HUVEC, MLSMR starter and 10KST1 sets (AID 438;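 active = inhibition above 20% together with a positive visual image hit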;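 note: compound added about 3h40 before a 20 min TNFalpha stimulation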;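 for inhibition: signal is the nuclear over cytoplasmic p65 intensity ratio per well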); conditions: HUVEC TNFa-induced p65 nuclear translocation; cell count: measured here: nuclei count (cytotoxicity indicator), at 2.08 µM; inhibition: at 2 µM, stronger effect = higher value, 0% TNFa-plus-vehicle, 100% no-TNFa wells
# [2] = inhibitors of mutant huntingtin aggregation, primary screen, imaging, exon1htt(103Q)mCFP cells, high-content imaging (AID 483;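 active = visual image review flags a hit and inhibition of aggregation exceeds 20%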;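 note: compound exposure lasted 3 days before fixation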;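 for nuclei count: percent of the per-plate median nuclei count of sample wells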); conditions: exon1htt(103Q)mCFP cell line, aggregate imaging, at 2 µM; inhibition of aggregation: stronger effect = higher value; nuclei count: measured here: cell count, toxicity
# [3] = inhibitors of E-selectin induction by TNFa, primary screen, imaging, HUVEC, immunofluorescence, MLSMR starter and 10KST1 sets (AID 487;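 active = visually confirmed hit in the image check and inhibition above 20%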;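 for inhibition: signal is fraction of cell area covered by stained E-selectin grains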;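 for nuclei count: 100% = median nuclei count of all wells on the same plate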); conditions: HUVEC TNFalpha-induced E-selectin immunofluorescence imaging, at 2 µM; inhibition: stronger effect = higher value; nuclei count: measured here: cell number, toxicity
# [4] = biological target: Voltage-gated potassium channel subunit beta-2 (Rattus norvegicus) (UniProt P62483); experiment: KvBeta enzyme negative modulators, primary screen, biochemical, NADPH fluorescence (AID 622;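 active = fluorescence slope higher than the sample average by over 3 SD, cut at about -0.22 in these data, passing the limit was not always enough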;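 note: slope of raw intensity against log time taken from 70 to 1610 s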); conditions: recombinant KvBeta, 4-cyanobenzaldehyde reduction, at 10 µM, stronger effect = higher value
# Chain of Voltage-gated potassium channel subunit beta-2 (Rattus norvegicus) (P62483 whole entry, looked up): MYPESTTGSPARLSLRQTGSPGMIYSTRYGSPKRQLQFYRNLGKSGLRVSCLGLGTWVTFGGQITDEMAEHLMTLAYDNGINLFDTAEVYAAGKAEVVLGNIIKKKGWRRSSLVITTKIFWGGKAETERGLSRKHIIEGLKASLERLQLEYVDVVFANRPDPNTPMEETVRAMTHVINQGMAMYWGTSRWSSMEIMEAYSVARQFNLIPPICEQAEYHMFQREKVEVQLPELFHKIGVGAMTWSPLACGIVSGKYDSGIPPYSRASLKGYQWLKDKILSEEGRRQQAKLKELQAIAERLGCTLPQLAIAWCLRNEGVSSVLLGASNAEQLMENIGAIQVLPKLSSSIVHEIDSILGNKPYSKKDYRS
# [5] = biological target: Voltage-gated potassium channel subunit beta-2 (Rattus norvegicus) (UniProt P62483); experiment: KvBeta positive modulators, primary screen, biochemical, NADPH fluorescence (AID 623;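 active = NADPH fluorescence slope more negative than the mean of all samples by about 3 SD, 99.7% confidence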;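 note: fluorescence intensity change per second fitted from 20 to 320 s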); conditions: Recombinant KvBeta, NADPH fluorescence decrease slope, 10 min; at 10 µM; stronger effect = lower value
# [6] = biological target: Muscarinic acetylcholine receptor M4 (Homo sapiens) (UniProt P08173); experiment: compounds altering M4/GIRK thallium flux, either direction, primary screen, M4 allosteric agonist project, cell-based, HEK293 M4/GIRK, BTC-AM (AID 625); conditions: at 10 µM, actives lie on both sides;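 note: thallium influx through GIRK channels coupled to M4 in HEK293 cells with BTC-AM dye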
# Chain of Muscarinic acetylcholine receptor M4 (Homo sapiens) (P08173 whole entry, looked up): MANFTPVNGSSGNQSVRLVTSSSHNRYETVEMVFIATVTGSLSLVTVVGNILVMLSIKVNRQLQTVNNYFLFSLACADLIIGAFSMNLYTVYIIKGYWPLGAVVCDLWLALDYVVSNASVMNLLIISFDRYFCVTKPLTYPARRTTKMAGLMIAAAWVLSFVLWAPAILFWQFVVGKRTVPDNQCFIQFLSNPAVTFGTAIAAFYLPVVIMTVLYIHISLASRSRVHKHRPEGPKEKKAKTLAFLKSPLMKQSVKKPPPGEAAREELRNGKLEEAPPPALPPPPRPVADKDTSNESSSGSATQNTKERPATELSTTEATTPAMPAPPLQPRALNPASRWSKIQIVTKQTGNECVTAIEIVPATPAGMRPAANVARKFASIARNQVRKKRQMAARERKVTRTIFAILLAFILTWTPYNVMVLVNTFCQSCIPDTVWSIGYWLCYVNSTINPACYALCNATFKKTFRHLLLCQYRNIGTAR
# Method in brief: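 Material: M4/GIRK1/GIRK2 stable HEK293 cell line. Medium: pH 7.3 thallium assay buffer. Dosing: single compound concentration, 10 µM final. Schedule: 1 h dye loading, 2 min kinetic read. Measured by: kinetic fluorescence with BTC-AM dye. Read-out: post-addition slope, 15–24 s, of baseline-normalized fluorescence. Benchmarks: carbachol and DMSO controls.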
# [7] = inhibitors of Sendai virus-induced IRF3 signaling, primary screen, TLR/RLR signaling modifier project, cell-based, Sendai virus stimulus, luciferase, 10K MLSCN set (AID 602276;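 active = inhibition at or above 50% at 10 µM; inactive = inhibition below 50%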;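 note: firefly luciferase from ISG56 promoter only with Renilla not read in this screen; 0% = Sendai virus plus DMSO and 100% = medium plus DMSO without virus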); conditions: HEK293 RL24 IRF3 luciferase reporter, at 10 µM, stronger effect = higher value
# [8] = inhibitors of poly I:C-induced TLR3 signaling, primary screen, cell-based, poly I:C stimulus, luciferase, 10K MLSCN set (AID 602277;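 active = inhibition of the reporter signal at or above 50%; inactive = inhibition below 50%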); conditions: HEK293-TLR3 RL24 IRF3 luciferase reporter, at 10 µM, stronger effect = higher value
SMILES,cell count [1],inhibition [1],inhibition of aggregation [2],nuclei count [2] [%],inhibition [3],nuclei count [3] [%],fluorescence slope [4],NADPH fluorescence slope [5],fluorescence slope [6],inhibition [7],inhibition [8]
Cc1c(NC(=O)CN2c3cccc4cccc(c34)S2(=O)=O)c(=O)n(-c2ccccc2)n1C,721,-7.1% (inactive),1.4% (inactive),103,-119% (inactive),141,-0.442 (inactive),-2.5e-05 (inactive),0.00478 (inactive),8.89% (inactive),15.5% (inactive)
Cc1ccc(NC(=O)CNc2cccc(C)c2C)c(C)c1,505,2.5% (inactive),-48.7% (inactive),12.5,-54.3% (inactive),107,-0.517 (inactive),-7.1e-05 (inactive),0.00498 (inactive),5.56% (inactive),-4.35% (inactive)
Cc1ccc(NC(=O)COc2nc(C)cs2)cc1,400,4.5% (inactive),-3.7% (inactive),100,-48.8% (inactive),108,-0.555 (inactive),-5e-05 (inactive),0.00704 (inactive),6.37% (inactive),9.54% (inactive)
O=C1CC(c2ccc(S(=O)(=O)N3CCN(c4ccccc4)CC3)cc2)CN1 (centres undefined),426,0.3% (inactive),7.2% (inactive),102,75.6% (active),44.2,-0.289 (inactive),-4.6e-05 (inactive),0.00584 (inactive),5.45% (inactive),14.5% (inactive)
COc1cc2c(cc1OC)-c1cc(OCc3cccnc3)nc(=O)n1CC2,753,-8.4% (inactive),-4.9% (inactive),96.1,-49% (inactive),116,-0.0427 (active),-1.1e-05 (inactive),0.00535 (inactive),31.6% (inactive),28.8% (inactive)
COc1ccc(C2c3c(-c4ccccc4O)n[nH]c3C(=O)N2CCc2ccc(OC)c(OC)c2)cc1 (centres undefined),644,-22.4% (inactive),17.2% (inactive),68.1,-37.6% (inactive),114,-0.616 (inactive),5.9e-06 (inactive),0.00748 (inactive),17.4% (inactive),21.5% (inactive)
Cc1sc2c(c1C)CN(C1CC(C)(C)NC(C)(C)C1)CN2C(=O)c1ccco1,307,10.6% (inactive),2% (inactive),91.5,-5% (inactive),105,-0.377 (inactive),-2.6e-05 (inactive),0.00444 (inactive),-1.32% (inactive),-7.67% (inactive)
O=C(O)CCCC(=O)NCCc1ccncc1,425,8.1% (inactive),-3.6% (inactive),112,1.4% (inactive),112,-0.519 (inactive),-7e-06 (inactive),0.00581 (inactive),3.6% (inactive),33.4% (inactive)
CCOC(=O)N1CCN(C(=O)c2ccc3c(=O)n(CCc4ccccc4)c(=O)[nH]c3c2)CC1,784,-7.8% (inactive),5.4% (inactive),111,-60% (inactive),115,-0.307 (inactive),4.7e-06 (inactive),0.00774 (inactive),-16.4% (inactive),-40% (inactive)
